Key:
[1] = target: Fatty acid synthase (Homo sapiens) (UniProt P49327); test: Inhibition of fatty acid synthase at a concentration of 150 (uM)
In short: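 Fatty acid synthase partially purified from HL-60 human promyelocytic leukemia cells. Lysate incubated with compound (150 μM), then activity read as rate of NADPH oxidation in presence of acetyl-CoA and malonyl-CoA. Percent inhibition reported as mean ± SEM, at least two experiments.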

[2] = species: Homo sapiens; test: Inhibition of p21 palmitoylation at a concentration of 10(ug/ml); assay type: functional
In short: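 T24 cells seeded at ~25% confluency and attached overnight, treated 4 h with compound at 10 μg/mL, then labelled 2 h with [3H]palmitate (100–200 μCi/mL). Lysates in PBS-TDS, protein-normalized (100–300 μg), immunoprecipitated with Y13-259 anti-Ras antibody and Protein G agarose. Pellet radioactivity counted by scintillation. Percent inhibition vs untreated controls, one or two experiments.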

[3] = system: T-24; test: Inhibition of human T24 cell proliferation; assay type: functional, cell-based
In short: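 T24 human bladder carcinoma cells (H-[Val12]-ras overexpressing) in RPMI-1640 with 10% FBS, seeded at 10% confluency, allowed 24 h attachment, then exposed to varying concentrations up to 50 μg/mL for 72 h. Surviving cells measured by sulforhodamine B staining (MTS also used). IC50 vs untreated controls, mean ± SEM of at least three experiments.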

[4] = species: Homo sapiens; test: The compound was tested for the inhibition of p21 palmitoylation at a concentration of 5(ug/mL); assay type: functional
In short: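 T24 human bladder carcinoma cells seeded at ~25% confluency in 60 mm dishes, attached overnight; treated 4 h with 5 μg/mL compound, then 2 h [³H]palmitate (100–200 μCi/mL). Lysed in PBS-TDS, protein-normalized (100–300 μg), immunoprecipitated with Y13-259 anti-Ras plus Protein G agarose, washed; pellet radioactivity counted. Percent inhibition of p21 palmitoylation vs untreated controls; six experiments, mean ± SEM.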

Fatty acid synthase (Homo sapiens), sequence (P49327 whole entry, looked up): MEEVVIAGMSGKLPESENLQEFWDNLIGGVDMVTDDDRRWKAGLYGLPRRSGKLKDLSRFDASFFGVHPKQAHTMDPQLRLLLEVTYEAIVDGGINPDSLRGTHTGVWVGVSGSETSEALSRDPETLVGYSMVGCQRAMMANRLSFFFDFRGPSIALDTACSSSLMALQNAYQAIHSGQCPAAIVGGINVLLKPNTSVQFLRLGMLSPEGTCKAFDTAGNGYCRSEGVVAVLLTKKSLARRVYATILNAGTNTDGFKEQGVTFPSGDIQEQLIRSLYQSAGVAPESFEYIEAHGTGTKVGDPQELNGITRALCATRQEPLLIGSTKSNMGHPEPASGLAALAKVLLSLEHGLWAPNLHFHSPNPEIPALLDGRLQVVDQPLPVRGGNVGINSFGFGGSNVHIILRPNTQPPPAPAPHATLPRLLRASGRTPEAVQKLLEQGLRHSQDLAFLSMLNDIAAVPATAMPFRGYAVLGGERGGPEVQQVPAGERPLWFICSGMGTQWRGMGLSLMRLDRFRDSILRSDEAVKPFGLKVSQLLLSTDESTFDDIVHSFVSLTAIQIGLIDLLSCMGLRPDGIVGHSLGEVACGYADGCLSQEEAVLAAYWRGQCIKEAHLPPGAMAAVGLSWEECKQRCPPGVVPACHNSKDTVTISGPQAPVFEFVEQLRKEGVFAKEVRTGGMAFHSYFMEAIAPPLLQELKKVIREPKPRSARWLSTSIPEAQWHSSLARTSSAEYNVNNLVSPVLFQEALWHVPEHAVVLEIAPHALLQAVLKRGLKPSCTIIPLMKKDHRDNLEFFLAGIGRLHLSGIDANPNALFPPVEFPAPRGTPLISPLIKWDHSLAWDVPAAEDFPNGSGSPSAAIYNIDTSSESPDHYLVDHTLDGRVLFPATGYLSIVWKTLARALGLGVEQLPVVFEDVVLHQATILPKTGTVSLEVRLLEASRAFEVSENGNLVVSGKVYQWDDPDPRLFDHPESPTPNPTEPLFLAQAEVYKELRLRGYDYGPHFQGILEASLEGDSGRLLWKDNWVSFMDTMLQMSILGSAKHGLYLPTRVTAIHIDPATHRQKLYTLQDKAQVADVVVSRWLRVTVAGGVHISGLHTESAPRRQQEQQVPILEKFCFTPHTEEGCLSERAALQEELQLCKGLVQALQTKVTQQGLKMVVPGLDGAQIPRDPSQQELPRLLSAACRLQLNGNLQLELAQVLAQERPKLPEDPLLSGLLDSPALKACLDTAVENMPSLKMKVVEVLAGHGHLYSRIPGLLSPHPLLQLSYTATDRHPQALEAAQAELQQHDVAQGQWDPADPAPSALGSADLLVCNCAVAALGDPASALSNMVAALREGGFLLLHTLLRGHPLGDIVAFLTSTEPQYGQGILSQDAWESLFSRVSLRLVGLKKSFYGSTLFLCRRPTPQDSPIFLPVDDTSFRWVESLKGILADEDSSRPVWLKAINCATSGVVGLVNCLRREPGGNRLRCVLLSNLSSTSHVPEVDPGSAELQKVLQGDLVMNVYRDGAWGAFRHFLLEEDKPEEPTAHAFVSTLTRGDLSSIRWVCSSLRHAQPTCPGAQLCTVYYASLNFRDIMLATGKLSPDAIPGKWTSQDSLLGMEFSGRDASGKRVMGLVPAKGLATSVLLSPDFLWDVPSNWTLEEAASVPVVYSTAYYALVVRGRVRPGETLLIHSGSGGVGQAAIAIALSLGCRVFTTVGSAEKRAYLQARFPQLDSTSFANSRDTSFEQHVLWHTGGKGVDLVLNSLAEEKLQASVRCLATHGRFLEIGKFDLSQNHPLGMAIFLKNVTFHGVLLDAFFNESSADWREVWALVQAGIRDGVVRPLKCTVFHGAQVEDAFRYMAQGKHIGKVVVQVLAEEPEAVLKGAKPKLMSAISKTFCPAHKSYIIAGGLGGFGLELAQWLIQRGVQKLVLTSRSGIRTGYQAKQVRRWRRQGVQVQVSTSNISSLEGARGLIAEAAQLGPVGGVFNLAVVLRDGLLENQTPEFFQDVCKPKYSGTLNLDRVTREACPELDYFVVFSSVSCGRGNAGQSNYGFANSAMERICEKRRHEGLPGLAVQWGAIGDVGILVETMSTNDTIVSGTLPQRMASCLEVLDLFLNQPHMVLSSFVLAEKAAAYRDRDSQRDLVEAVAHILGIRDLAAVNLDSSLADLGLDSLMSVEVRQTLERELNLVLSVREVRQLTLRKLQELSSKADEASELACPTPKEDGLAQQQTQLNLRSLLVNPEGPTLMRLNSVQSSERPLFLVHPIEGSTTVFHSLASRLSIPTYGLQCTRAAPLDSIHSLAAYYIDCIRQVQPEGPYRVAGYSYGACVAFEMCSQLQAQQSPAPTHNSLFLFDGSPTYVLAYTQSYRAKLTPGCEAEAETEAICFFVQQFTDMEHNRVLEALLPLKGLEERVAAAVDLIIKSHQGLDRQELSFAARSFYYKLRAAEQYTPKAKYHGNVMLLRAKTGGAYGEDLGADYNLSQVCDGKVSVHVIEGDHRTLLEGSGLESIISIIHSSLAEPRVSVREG

CCCCCCCCCCCCCCCCCC(O)[C@H]1O[C@H]1C(=O)N(C)C (some centres undefined)
inhibition [1]: 3%
inhibition [2]: 0%
IC50 [3]: 52 µM

CCCCCCCCCCCC(=O)[C@H]1O[C@H]1C(N)=O
inhibition [1]: 44%
inhibition [2]: 40%
IC50 [3]: 20 µM

CCCCCCCCCCCCCC(O)[C@H]1O[C@H]1C(N)=O (some centres undefined)
inhibition [1]: 3%
inhibition [2]: 34%
IC50 [3]: 110 µM

CCCCCCCCC(O)[C@H]1O[C@H]1C(=O)N(C)C (some centres undefined)
inhibition [1]: 0%
inhibition [2]: 9%
IC50 [3]: > 190 µM

CCCCCCCCCCCCCCCC(=O)[C@H]1O[C@H]1C(=O)N(C)C
inhibition [1]: 0%
inhibition [2]: 31%
IC50 [3]: 40 µM

CCCCCCCCC1OC(=O)[C@@H]2O[C@H]12 (some centres undefined)
inhibition [1]: 75%
inhibition [2]: 32%
IC50 [3]: > 240 µM

CCCCCCCCC(O)[C@H]1O[C@H]1C(N)=O (some centres undefined)
inhibition [1]: 4%
inhibition [2]: 16%
IC50 [3]: > 220 µM

CCCCCCCCCC(O)[C@H]1O[C@H]1C(N)=O (some centres undefined)
inhibition [1]: 5%
inhibition [2]: 27%
IC50 [3]: > 200 µM

CCCCCCCCCC(=O)[C@H]1O[C@H]1C(=O)N(C)C
inhibition [1]: 2%
inhibition [2]: 17%
IC50 [3]: 77 µM

CCCCCCCCCCCCCCCCCC1OC(=O)[C@@H]2O[C@H]12 (some centres undefined)
inhibition [1]: 5%
inhibition [2]: 45%
IC50 [3]: > 150 µM

NC(=O)[C@H]1O[C@H]1C(=O)c1ccccc1
inhibition [1]: 85%
inhibition [2]: 22%
IC50 [3]: 15 µM

CCCCCCCCCCCCCCCCCC(=O)[C@H]1O[C@H]1C(N)=O
inhibition [1]: 0%
inhibition [2]: 28%
IC50 [3]: 17 µM

CCCCCCCCCCCC(=O)[C@H]1O[C@H]1C(=O)N(C)C
inhibition [1]: 5%
inhibition [2]: 10%
IC50 [3]: 49 µM

CCCCCCCCCC(O)[C@H]1O[C@H]1C(=O)N(C)C (some centres undefined)
inhibition [1]: 0%
inhibition [2]: 0%
IC50 [3]: 220 µM

CCCCCCCCCCCC(O)[C@H]1O[C@H]1C(=O)N(C)C (some centres undefined)
inhibition [1]: 9%
inhibition [2]: 0%
IC50 [3]: 95 µM

CCCCCCCCCCCCCCCC(=O)[C@H]1O[C@H]1C(N)=O
inhibition [1]: 2%
inhibition [2]: 67%
IC50 [3]: 12 µM

CCCCCCCCCCCCCCCC(O)[C@H]1O[C@H]1C(N)=O (some centres undefined)
inhibition [1]: 10%
inhibition [2]: 40%
IC50 [3]: 190 µM

CCCCCCCCCCCCCCCCCC(O)[C@H]1O[C@H]1C(N)=O (some centres undefined)
inhibition [1]: 0%
inhibition [2]: 3%
IC50 [3]: > 140 µM

CCCCCCCCCCCCCC(=O)[C@H]1O[C@H]1C(=O)N(C)C
inhibition [1]: 2%
inhibition [2]: 0%
IC50 [3]: 40 µM

CCCCCCCCCC(=O)[C@H]1O[C@H]1C(N)=O
inhibition [1]: 92%
inhibition [2]: 63%
IC50 [3]: 7 µM

CCCCCCCCCCCCCCCC(O)[C@H]1O[C@H]1C(=O)N(C)C (some centres undefined)
inhibition [1]: 0%
inhibition [2]: 0%
IC50 [3]: 62 µM

CCCCCCCCCCCC(O)[C@H]1O[C@H]1C(N)=O (some centres undefined)
inhibition [1]: 6%
inhibition [2]: 29%
IC50 [3]: 130 µM

CN(C)C(=O)[C@H]1O[C@H]1C(=O)c1ccccc1
inhibition [1]: 3%
inhibition [2]: 59%
IC50 [3]: 29 µM

CCCCCCCCC(=O)[C@H]1O[C@H]1C(N)=O
inhibition [1]: 74%
inhibition [2]: 42%
IC50 [3]: 27 µM

CCCCCCCCCCCCCCCCCC(=O)[C@H]1O[C@H]1C(=O)N(C)C
inhibition [1]: 0%
inhibition [2]: 21%
IC50 [3]: 34 µM

CCCCCCCCCCCCCCCC1OC(=O)[C@@H]2O[C@H]12 (some centres undefined)
inhibition [1]: 0%
inhibition [2]: 35%
IC50 [3]: 140 µM

CCCCCCCCCC1OC(=O)[C@@H]2O[C@H]12 (some centres undefined)
inhibition [1]: 40%
inhibition [2]: 33%
IC50 [3]: > 220 µM

CCCCCCCCCCCCCC(=O)[C@H]1O[C@H]1C(N)=O
inhibition [1]: 0%
inhibition [2]: 47%
IC50 [3]: 13 µM

CCCCCCCCCCCCCC(O)[C@H]1O[C@H]1C(=O)N(C)C (some centres undefined)
inhibition [1]: 5%
inhibition [2]: 16%
IC50 [3]: 69 µM

CCCCCCCCCCCCCC1OC(=O)[C@@H]2O[C@H]12 (some centres undefined)
inhibition [1]: 0%
inhibition [2]: 2%
IC50 [3]: > 180 µM

CCCCCCCCC(=O)[C@H]1O[C@H]1C(=O)N(C)C
inhibition [1]: 1%
inhibition [2]: 0%
IC50 [3]: 140 µM

CCCCCCCCCCCC1OC(=O)[C@@H]2O[C@H]12 (some centres undefined)
inhibition [1]: 4%
inhibition [2]: 19%
IC50 [3]: > 200 µM

C/C=C/C/C=C/CCC(=O)[C@H]1O[C@H]1C(N)=O [CERULENIN]
inhibition [4]: 48%
inhibition [1]: 96%
IC50 [3]: 17 µM
